In ChEMBL document CHEMBL1833861 (J Med Chem, 2011):
Calls of active or inactive are those of the source. The calls are words filed in the database; no cut-off is given here.

How the values were obtained:
[1] = molecular target: T1, Neuronal acetylcholine receptor; alpha4/beta2 (Homo sapiens, UniProt P17787+P43681); experiment: Agonist activity at human alpha4beta2 nAChR expressed in human SH-EP1 cells assessed as increase of carbamylcholine-induced 86Rb+ ion efflux by liquid scintillation counting relative to carbamylcholine; assay type: functional, cell-based
[2] = molecular target: T1, Neuronal acetylcholine receptor; alpha4/beta2; experiment: Agonist activity at human alpha4beta2 nAChR expressed in human SH-EP1 cells assessed as increase of carbamylcholine-induced 86Rb+ ion efflux by liquid scintillation counting; assay type: functional, cell-based
Rattus norvegicus = species on record: Rattus norvegicus; experiment: Selectivity ratio of Ki for rat alpha4beta2 nAChR over Ki for rat alpha3beta4 nAChR
[3] = molecular target: Neuronal acetylcholine receptor; alpha4/beta4 (Rattus norvegicus, UniProt P09483+P12392); experiment: Displacement of [3H]epibatidine from rat alpha4beta4 nAChR receptor; assay type: protein-complex assay
[4] = molecular target: T2, Neuronal acetylcholine receptor; alpha4/beta2 (Rattus norvegicus, UniProt P09483+P12390); experiment: Displacement of [3H]epibatidine from rat alpha4beta2 nAChR receptor; assay type: protein-complex assay
[5] = molecular target: Neuronal acetylcholine receptor; alpha3/beta4 (Rattus norvegicus, UniProt P04757+P12392); experiment: Displacement of [3H]epibatidine from rat alpha3beta4 nAChR receptor; assay type: protein-complex assay
[6] = molecular target: Neuronal acetylcholine receptor; alpha2/beta4 (Rattus norvegicus, UniProt P12389+P12392); experiment: Displacement of [3H]epibatidine from rat alpha2beta4 receptor; assay type: protein-complex assay
[7] = molecular target: Neuronal acetylcholine receptor; alpha3/beta2 (Rattus norvegicus, UniProt P04757+P12390); experiment: Displacement of [3H]epibatidine from rat alpha3beta2 receptor; assay type: protein-complex assay
[8] = molecular target: Neuronal acetylcholine receptor; alpha2/beta2 (Rattus norvegicus, UniProt P12389+P12390); experiment: Displacement of [3H]epibatidine from rat alpha2beta2 receptor; assay type: protein-complex assay
[9] = molecular target: T1, Neuronal acetylcholine receptor; alpha4/beta2; experiment: Antagonist activity at human alpha4beta2 nAChR expressed in SH-EP1 cells assessed as inhibition of carbamylcholine-induced 86Rb+ ion efflux by liquid scintillation counting; assay type: functional, cell-based
[10] = molecular target: T1, Neuronal acetylcholine receptor; alpha4/beta2; experiment: Antagonist activity at human alpha4beta2 nAChR expressed in SH-EP1 cells assessed as inhibition of carbamylcholine-induced 86Rb+ ion efflux by liquid scintillation counting relative to mecamylamine; assay type: functional, cell-based
Mus musculus [11] = experiment: Antidepressant activity in BALB/cJ mouse assessed as decrease in immobility time at 30 mg/kg, ip after 30 mins by forced swim test; assay type: functional, organism-based; design: dose 30 mg/kg
Outline: (§1)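 Male BALB/cJ mice, 8–10 weeks old; compound in injectable water given ip at 10 mL/kg. Sertraline (10 or 20 mg/kg) served as positive control. 30 min post-dose, each mouse placed in a glass cylinder with 12 cm of 23 ± 1 °C water; immobility (floating) timed over a 6 min trial. n = 10/group; ANOVA with post hoc test.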

[12] = molecular target: T2, Neuronal acetylcholine receptor; alpha4/beta2; experiment: Displacement of [3H]epibatidine from rat alpha4beta2 receptor expressed in HEK cells; assay type: cell-based, HEK293
Outline: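 Competition binding of [3H]epibatidine to membrane fractions from HEK cells stably transfected with rat α4 and β2 subunits; Ki values for blockade of specific binding.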

[13] = Binding affinity to sigma2 receptor at 10 uM by radioligand displacement assay
[14] = molecular target: Sigma non-opioid intracellular receptor 1 (Homo sapiens) (UniProt Q99720); experiment: Binding affinity to sigma1 receptor at 10 uM by radioligand displacement assay
[15] = molecular target: Sodium-dependent serotonin transporter (Homo sapiens) (UniProt P31645); experiment: Binding affinity to SERT at 10 uM by radioligand displacement assay
[16] = molecular target: Sodium-dependent noradrenaline transporter (Homo sapiens) (UniProt P23975); experiment: Binding affinity to NET at 10 uM by radioligand displacement assay
[17] = molecular target: T3, Kappa-type opioid receptor (Homo sapiens, UniProt P41145); experiment: Binding affinity to kappa opioid receptor at 10 uM by radioligand displacement assay
[18] = molecular target: Delta-type opioid receptor (Homo sapiens) (UniProt P41143); experiment: Binding affinity to delta opioid receptor at 10 uM by radioligand displacement assay
[19] = molecular target: Muscarinic acetylcholine receptor M4 (Homo sapiens) (UniProt P08173); experiment: Binding affinity to muscarinic M4 receptor at 10 uM by radioligand displacement assay
[20] = molecular target: Muscarinic acetylcholine receptor M3 (Homo sapiens) (UniProt P20309); experiment: Binding affinity to muscarinic M3 receptor at 10 uM by radioligand displacement assay
[21] = molecular target: Muscarinic acetylcholine receptor M2 (Homo sapiens) (UniProt P08172); experiment: Binding affinity to muscarinic M2 receptor at 10 uM by radioligand displacement assay
[22] = molecular target: Muscarinic acetylcholine receptor M1 (Homo sapiens) (UniProt P11229); experiment: Binding affinity to muscarinic M1 receptor at 10 uM by radioligand displacement assay
[23] = molecular target: Histamine H4 receptor (Homo sapiens) (UniProt Q9H3N8); experiment: Binding affinity to histamine H4 receptor at 10 uM by radioligand displacement assay
[24] = molecular target: Histamine H3 receptor (Homo sapiens) (UniProt Q9Y5N1); experiment: Binding affinity to histamine H3 receptor at 10 uM by radioligand displacement assay
[25] = molecular target: Histamine H2 receptor (Homo sapiens) (UniProt P25021); experiment: Binding affinity to histamine H2 receptor at 10 uM by radioligand displacement assay
[26] = molecular target: Beta-2 adrenergic receptor (Homo sapiens) (UniProt P07550); experiment: Binding affinity to beta2 adrenergic receptor at 10 uM by radioligand displacement assay
[27] = molecular target: Beta-1 adrenergic receptor (Homo sapiens) (UniProt P08588); experiment: Binding affinity to beta1 adrenergic receptor at 10 uM by radioligand displacement assay
[28] = molecular target: Alpha-2C adrenergic receptor (Homo sapiens) (UniProt P18825); experiment: Binding affinity to Alpha-2C adrenergic receptor at 10 uM by radioligand displacement assay
[29] = molecular target: Alpha-2B adrenergic receptor (Homo sapiens) (UniProt P18089); experiment: Binding affinity to alpha2B adrenergic receptor at 10 uM by radioligand displacement assay
[30] = molecular target: Alpha-2A adrenergic receptor (Homo sapiens) (UniProt P08913); experiment: Binding affinity to alpha2A adrenergic receptor at 10 uM by radioligand displacement assay
[31] = molecular target: Alpha-1D adrenergic receptor (Homo sapiens) (UniProt P25100); experiment: Binding affinity to Alpha-1D adrenergic receptor at 10 uM by radioligand displacement assay
[32] = molecular target: Alpha-1B adrenergic receptor (Homo sapiens) (UniProt P35368); experiment: Binding affinity to Alpha-1B adrenergic receptor at 10 uM by radioligand displacement assay
[33] = molecular target: Alpha-1A adrenergic receptor (Homo sapiens) (UniProt P35348); experiment: Binding affinity to alpha1A adrenergic receptor at 10 uM by radioligand displacement assay
[34] = Binding affinity to rat benzodiazepine receptor at 10 uM by radioligand displacement assay
[35] = molecular target: D(1B) dopamine receptor (Homo sapiens) (UniProt P21918); experiment: Binding affinity to dopamine D5 receptor at 10 uM by radioligand displacement assay
[36] = molecular target: D(4) dopamine receptor (Homo sapiens) (UniProt P21917); experiment: Binding affinity to dopamine D4 receptor at 10 uM by radioligand displacement assay
[37] = molecular target: D(3) dopamine receptor (Homo sapiens) (UniProt P35462); experiment: Binding affinity to dopamine D3 receptor at 10 uM by radioligand displacement assay
[38] = molecular target: D(2) dopamine receptor (Homo sapiens) (UniProt P14416); experiment: Binding affinity to dopamine D2 receptor at 10 uM by radioligand displacement assay
[39] = molecular target: D(1A) dopamine receptor (Homo sapiens) (UniProt P21728); experiment: Binding affinity to dopamine D1 receptor at 10 uM by radioligand displacement assay
[40] = Binding affinity to GABAA receptor at 10 uM by radioligand displacement assay
[41] = molecular target: 5-hydroxytryptamine receptor 7 (Homo sapiens) (UniProt P34969); experiment: Binding affinity to 5HT7 receptor at 10 uM by radioligand displacement assay
[42] = molecular target: 5-hydroxytryptamine receptor 6 (Homo sapiens) (UniProt P50406); experiment: Binding affinity to 5HT6 receptor at 10 uM by radioligand displacement assay
[43] = Binding affinity to 5HT3 receptor at 10 uM by radioligand displacement assay
[44] = molecular target: 5-hydroxytryptamine receptor 2C (Homo sapiens) (UniProt P28335); experiment: Binding affinity to 5HT2C receptor at 10 uM by radioligand displacement assay
[45] = molecular target: 5-hydroxytryptamine receptor 2B (Homo sapiens) (UniProt P41595); experiment: Binding affinity to 5HT2B receptor at 10 uM by radioligand displacement assay
[46] = molecular target: 5-hydroxytryptamine receptor 2A (Homo sapiens) (UniProt P28223); experiment: Binding affinity to 5HT2A receptor at 10 uM by radioligand displacement assay
[47] = molecular target: 5-hydroxytryptamine receptor 1E (Homo sapiens) (UniProt P28566); experiment: Binding affinity to 5HT1E receptor at 10 uM by radioligand displacement assay
[48] = molecular target: 5-hydroxytryptamine receptor 1B (Homo sapiens) (UniProt P28222); experiment: Binding affinity to 5HT1B receptor at 10 uM by radioligand displacement assay
[49] = molecular target: 5-hydroxytryptamine receptor 1D (Homo sapiens) (UniProt P28221); experiment: Binding affinity to 5HT1D receptor at 10 uM by radioligand displacement assay
[50] = molecular target: 5-hydroxytryptamine receptor 1A (Homo sapiens) (UniProt P08908); experiment: Binding affinity to 5HT1A receptor at 10 uM by radioligand displacement assay
[51] = molecular target: T3, Kappa-type opioid receptor; experiment: Binding affinity to kappa opioid receptor by radioligand displacement assay
Mus musculus [52] = experiment: Antidepressant activity in BALB/cJ mouse assessed as decrease in immobility time at 1 mg/kg, ip after 30 mins by forced swim test; assay type: functional, organism-based; design: dose 1 mg/kg; outline: as §1
Mus musculus [53] = experiment: Antidepressant activity in BALB/cJ mouse assessed as decrease in immobility time at 3 mg/kg, ip after 30 mins by forced swim test; assay type: functional, organism-based; design: dose 3 mg/kg; outline: as §1
[54] = molecular target: Mu-type opioid receptor (Homo sapiens) (UniProt P35372); experiment: Binding affinity to MOR at 10 uM by radioligand displacement assay
Mus musculus [55] = experiment: Antidepressant activity in BALB/cJ mouse assessed as decrease in immobility time at 10 mg/kg, po after 30 mins by forced swim test; assay type: functional, organism-based; design: dose 10 mg/kg
Outline: (§2)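 Male BALB/cJ mice, 8–10 weeks old, dosed by oral gavage with compound in injectable water (10 mL/kg). Sertraline served as positive control. Forced swim begins 30 min after dosing, in a cylinder with 12 cm of 23 ± 1 °C water; total immobility recorded over 6 min. ANOVA followed by Newman-Keuls post hoc test.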

Mus musculus [56] = experiment: Antidepressant activity in BALB/cJ mouse assessed as decrease in immobility time at 1 mg/kg, po after 30 mins by forced swim test; assay type: functional, organism-based; design: dose 1 mg/kg; outline: as §2
Mus musculus [57] = experiment: Antidepressant activity in BALB/cJ mouse assessed as decrease in immobility time at 3 mg/kg, po after 30 mins by forced swim test; assay type: functional, organism-based; design: dose 3 mg/kg; outline: as §2
Liver microsomes = experiment: Metabolic stability in human liver microsomes at 1 uM; assay type: ADME, Microsome
Liver = experiment: Metabolic stability in mouse liver microsomes at 1 uM; assay type: ADME, Microsome
Plasma = experiment: Plasma protein binding in CD1 mouse at 10 uM; assay type: ADME, cell-free
[58] = Inhibition of cytochrome P450; assay type: ADME
Outline: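 Inhibitory potential tested against nine different CYP450 enzymes.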

T1 sequence (P17787 whole entry): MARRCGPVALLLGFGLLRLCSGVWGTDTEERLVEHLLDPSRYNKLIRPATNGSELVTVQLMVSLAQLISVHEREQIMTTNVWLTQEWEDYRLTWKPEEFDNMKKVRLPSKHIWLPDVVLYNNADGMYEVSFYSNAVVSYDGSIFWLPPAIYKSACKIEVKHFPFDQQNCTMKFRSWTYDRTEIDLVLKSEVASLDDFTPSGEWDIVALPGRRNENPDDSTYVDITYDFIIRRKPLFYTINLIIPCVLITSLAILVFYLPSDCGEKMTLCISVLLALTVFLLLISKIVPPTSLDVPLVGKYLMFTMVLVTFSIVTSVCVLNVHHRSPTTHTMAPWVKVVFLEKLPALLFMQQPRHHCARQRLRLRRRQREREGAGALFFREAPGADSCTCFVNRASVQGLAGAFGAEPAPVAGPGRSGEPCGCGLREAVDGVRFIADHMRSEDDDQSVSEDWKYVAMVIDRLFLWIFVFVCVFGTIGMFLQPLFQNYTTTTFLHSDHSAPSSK
T1 sequence (P43681 whole entry): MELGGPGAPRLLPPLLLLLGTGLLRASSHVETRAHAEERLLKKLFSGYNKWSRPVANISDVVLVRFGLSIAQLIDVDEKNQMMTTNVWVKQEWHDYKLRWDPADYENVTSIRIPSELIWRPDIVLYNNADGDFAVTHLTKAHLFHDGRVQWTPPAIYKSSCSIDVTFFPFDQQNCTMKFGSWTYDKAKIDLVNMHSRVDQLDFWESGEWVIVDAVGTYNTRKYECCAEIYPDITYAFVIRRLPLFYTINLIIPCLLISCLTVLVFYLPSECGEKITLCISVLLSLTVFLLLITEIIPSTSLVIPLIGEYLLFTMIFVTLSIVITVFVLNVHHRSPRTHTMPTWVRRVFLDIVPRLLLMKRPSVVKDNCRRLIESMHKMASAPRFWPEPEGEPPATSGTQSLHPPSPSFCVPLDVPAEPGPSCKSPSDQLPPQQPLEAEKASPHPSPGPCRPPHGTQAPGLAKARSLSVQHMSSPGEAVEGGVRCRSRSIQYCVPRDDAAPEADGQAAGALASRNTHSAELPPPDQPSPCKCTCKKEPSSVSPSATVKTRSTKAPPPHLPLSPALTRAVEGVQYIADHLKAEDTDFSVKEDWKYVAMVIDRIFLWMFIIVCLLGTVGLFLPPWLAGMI
T2 sequence (P09483 whole entry): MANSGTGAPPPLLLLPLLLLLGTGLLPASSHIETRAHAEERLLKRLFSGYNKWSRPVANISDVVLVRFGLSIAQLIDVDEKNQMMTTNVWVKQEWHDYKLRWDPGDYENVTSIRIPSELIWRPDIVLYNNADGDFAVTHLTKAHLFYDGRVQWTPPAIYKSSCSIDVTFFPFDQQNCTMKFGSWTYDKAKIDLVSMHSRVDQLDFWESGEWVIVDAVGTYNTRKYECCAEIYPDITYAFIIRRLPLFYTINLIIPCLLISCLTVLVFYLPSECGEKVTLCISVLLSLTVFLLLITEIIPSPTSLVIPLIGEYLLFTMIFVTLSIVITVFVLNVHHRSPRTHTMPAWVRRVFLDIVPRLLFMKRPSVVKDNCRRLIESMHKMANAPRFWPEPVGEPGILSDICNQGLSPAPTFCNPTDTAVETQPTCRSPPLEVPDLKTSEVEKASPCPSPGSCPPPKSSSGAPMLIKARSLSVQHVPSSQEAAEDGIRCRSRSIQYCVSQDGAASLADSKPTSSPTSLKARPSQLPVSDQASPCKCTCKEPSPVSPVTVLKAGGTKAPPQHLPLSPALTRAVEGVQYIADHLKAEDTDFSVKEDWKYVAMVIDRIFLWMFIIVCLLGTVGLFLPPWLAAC
T2 sequence (P12390 whole entry): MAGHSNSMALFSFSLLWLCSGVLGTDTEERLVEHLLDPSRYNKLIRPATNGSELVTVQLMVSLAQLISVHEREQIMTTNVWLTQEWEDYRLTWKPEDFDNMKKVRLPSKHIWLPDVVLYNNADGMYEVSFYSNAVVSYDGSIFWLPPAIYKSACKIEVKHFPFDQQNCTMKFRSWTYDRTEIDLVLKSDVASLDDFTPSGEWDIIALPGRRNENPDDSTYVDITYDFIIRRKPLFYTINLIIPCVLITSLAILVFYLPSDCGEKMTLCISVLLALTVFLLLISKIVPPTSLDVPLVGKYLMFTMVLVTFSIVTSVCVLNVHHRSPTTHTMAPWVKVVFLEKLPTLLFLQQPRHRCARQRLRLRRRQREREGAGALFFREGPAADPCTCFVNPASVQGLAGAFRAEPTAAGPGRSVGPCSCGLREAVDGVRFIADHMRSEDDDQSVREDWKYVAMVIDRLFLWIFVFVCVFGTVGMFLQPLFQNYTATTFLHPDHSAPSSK
T3 sequence (P41145 whole entry): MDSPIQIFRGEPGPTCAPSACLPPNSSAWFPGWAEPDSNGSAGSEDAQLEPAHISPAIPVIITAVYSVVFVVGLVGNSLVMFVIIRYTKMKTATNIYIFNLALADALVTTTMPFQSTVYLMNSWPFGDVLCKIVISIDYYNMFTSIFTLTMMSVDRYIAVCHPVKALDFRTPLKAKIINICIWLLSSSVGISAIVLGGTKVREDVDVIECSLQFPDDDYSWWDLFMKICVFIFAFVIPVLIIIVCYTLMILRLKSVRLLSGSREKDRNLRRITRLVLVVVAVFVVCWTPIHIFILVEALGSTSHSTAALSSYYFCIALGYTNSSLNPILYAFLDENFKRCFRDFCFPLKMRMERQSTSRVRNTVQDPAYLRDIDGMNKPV
Chain of Neuronal acetylcholine receptor; alpha3/beta2 (P04757 whole entry): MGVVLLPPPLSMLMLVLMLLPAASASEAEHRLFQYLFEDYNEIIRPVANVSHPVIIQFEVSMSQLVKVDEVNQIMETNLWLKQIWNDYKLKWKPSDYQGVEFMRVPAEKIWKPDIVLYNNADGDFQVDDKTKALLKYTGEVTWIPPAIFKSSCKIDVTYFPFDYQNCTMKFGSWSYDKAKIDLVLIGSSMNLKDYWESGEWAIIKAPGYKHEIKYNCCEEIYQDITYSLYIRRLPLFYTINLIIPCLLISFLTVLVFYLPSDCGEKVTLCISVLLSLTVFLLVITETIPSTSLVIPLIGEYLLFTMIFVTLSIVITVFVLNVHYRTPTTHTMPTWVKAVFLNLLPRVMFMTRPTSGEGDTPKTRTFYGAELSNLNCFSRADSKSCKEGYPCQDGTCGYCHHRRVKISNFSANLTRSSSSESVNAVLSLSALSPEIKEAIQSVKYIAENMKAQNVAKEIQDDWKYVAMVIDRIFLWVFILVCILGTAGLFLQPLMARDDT
Chain of Neuronal acetylcholine receptor; alpha3/beta2 (P12390 whole entry): as the sequence (P12390 whole entry) above
Chain of Neuronal acetylcholine receptor; alpha3/beta4 (P04757 whole entry): as the sequence (P04757 whole entry) above
Chain of Neuronal acetylcholine receptor; alpha3/beta4 (P12392 whole entry): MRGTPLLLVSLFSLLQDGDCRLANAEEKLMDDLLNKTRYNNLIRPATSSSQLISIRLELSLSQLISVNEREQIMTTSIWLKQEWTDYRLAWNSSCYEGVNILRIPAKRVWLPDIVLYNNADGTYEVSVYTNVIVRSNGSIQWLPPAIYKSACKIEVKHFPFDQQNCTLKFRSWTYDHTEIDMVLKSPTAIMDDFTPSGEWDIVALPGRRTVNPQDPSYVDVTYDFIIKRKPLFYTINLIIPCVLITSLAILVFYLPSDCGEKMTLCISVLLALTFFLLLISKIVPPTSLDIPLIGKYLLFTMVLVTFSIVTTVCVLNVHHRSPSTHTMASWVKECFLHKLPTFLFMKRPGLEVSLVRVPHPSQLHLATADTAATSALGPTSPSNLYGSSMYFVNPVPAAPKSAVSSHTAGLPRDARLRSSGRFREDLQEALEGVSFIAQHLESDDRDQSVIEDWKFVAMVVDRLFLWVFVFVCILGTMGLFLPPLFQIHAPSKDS
Chain of 5-hydroxytryptamine receptor 1E (Homo sapiens) (P28566 whole entry): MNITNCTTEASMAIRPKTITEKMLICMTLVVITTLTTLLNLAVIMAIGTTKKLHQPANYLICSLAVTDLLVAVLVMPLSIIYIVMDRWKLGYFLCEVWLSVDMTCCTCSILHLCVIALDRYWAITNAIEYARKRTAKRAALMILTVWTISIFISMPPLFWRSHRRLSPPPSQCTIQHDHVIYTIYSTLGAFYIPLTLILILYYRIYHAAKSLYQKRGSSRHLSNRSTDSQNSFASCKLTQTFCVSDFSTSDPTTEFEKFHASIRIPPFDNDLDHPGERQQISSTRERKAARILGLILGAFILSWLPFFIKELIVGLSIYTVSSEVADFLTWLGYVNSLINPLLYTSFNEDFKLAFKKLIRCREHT

OCc1cc(-c2cncc(OC[C@@H]3CCN3)c2)on1
Efficacy [1]: 13% | EC50 [2]: 25 nM | Ratio Ki (Rattus norvegicus): 20000 | Ki [3]: 81 nM | Ki [4]: 0.31 nM | Ki [5]: 6660 nM | Ki [6]: 310 nM | Ki [7]: 2.9 nM | Ki [8]: 0.32 nM | IC50 [9]: 16 nM | Efficacy [10]: 66% | Activity (Mus musculus [11]): Active | Ki [12]: 0.31 nM

Cl.OCCCc1cc(-c2cncc(OC[C@@H]3CCN3)c2)on1
Efficacy [1]: 13% | EC50 [2]: 36 nM | inhibition [13]: -4.3% | inhibition [14]: 25.9% | inhibition [15]: -0.6% | inhibition [16]: 14.2% | inhibition [17]: 20% | inhibition [18]: 6.4% | inhibition [19]: 2% | inhibition [20]: -6.8% | inhibition [21]: 11.4% | inhibition [22]: 2% | inhibition [23]: -4.4% | inhibition [24]: 6.2% | inhibition [25]: 42.6% | inhibition [26]: -1% | inhibition [27]: -3.2% | inhibition [28]: 22% | inhibition [29]: 10.8% | inhibition [30]: -0.5% | inhibition [31]: 2.9% | inhibition [32]: -0.4% | inhibition [33]: -9.5% | inhibition [34]: 21.7% | inhibition [35]: -1.8% | inhibition [36]: 19.8% | inhibition [37]: 15.3% | inhibition [38]: 19.8% | inhibition [39]: -3.3% | inhibition [40]: 26.9% | inhibition [41]: 16.2% | inhibition [42]: 22.3% | inhibition [43]: 18.8% | inhibition [44]: 14.6% | inhibition [45]: 17.7% | inhibition [46]: 22.2% | inhibition [47]: 4.1% | inhibition [48]: -9.9% | inhibition [49]: 7.1% | inhibition [50]: 0.3% | Ratio Ki (Rattus norvegicus): 15000 | Ki [51]: > 10000 nM | Ki [3]: 182 nM | Ki [4]: 0.67 nM | Ki [5]: > 10000 nM | Ki [6]: 1410 nM | Ki [7]: 16 nM | Ki [8]: 0.9 nM | IC50 [9]: 61 nM | Efficacy [10]: 68% | Activity (Mus musculus [52]): inactive | Activity (Mus musculus [53]): Active | inhibition [54]: 14.2% | Ki [12]: 0.67 nM | Activity (Mus musculus [55]): Active | Activity (Mus musculus [56]): inactive | Activity (Mus musculus [57]): inactive | Stability (Liver microsomes): Stable | Stability (Liver): Stable | PPB (Plasma): 26% | inhibition (INH) [58]: Not Active
